ChEMBL document CHEMBL1140235, “Novel 4-(4-aryl)cyclohexyl-1-(2-pyridyl)piperazines as Delta(8)-Delta(7) sterol isomerase (emopamil binding protein) selective ligands with antiproliferative activity” (J Med Chem, 2008)

How the values were obtained:
PC-3 [1] = assay: Antiproliferative activity against human PC3 cells expressing EBP at 100 uM after 48 hrs by MTT assay; format: functional; conditions: PC-3, 48 h
Method in brief: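 PC-3 human prostate cancer cells grown in RPMI 1640 with 10% FBS, 2 mM glutamine and penicillin/streptomycin at 37 °C under 5% CO₂. Seeded at 10 000 cells/well, then dosed the next day with solvent (ethanol, DMSO) controls. Incubated 48 h. MTT 0.5 mg/mL added for 3 h at 37 °C, formazan dissolved in DMSO, absorbance read at 570 and 630 nm. Percent inhibition at 100 µM, n ≥ 2 separate experiments.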

[2] = Displacement of [3H]-DTG from sigma 2-type opioid receptor in rat liver membrane in presence of (+)-pentazocine; format: cell membranes
Method in brief: (§1)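 Radioligand displacement run by previously published methods, EBP per Moebius and σ1/σ2 per Matsumoto. Tissues from male Dunkin guinea pigs and Wistar Hannover rats (250–300 g). IC50 from six to nine drug concentrations in two or three experiments, samples in duplicate.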

PC-3 [3] = assay: Cytotoxicity against human PC3 cells assessed as LDH release at 100 uM after 24 hrs relative to untreated control; format: functional
Method in brief: (§2)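 PC-3 cells exposed to test compound for 24 h at 37 °C, 5% CO2. LDH release into the medium was measured fluorimetrically (ex 560/em 590 nm) after 10 min with substrate mix at room temperature, then stop solution. Total LDH taken from lysed untreated wells. % cytotoxicity = 100 × (treated medium LDH − background)/(total LDH − background).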

[4] = molecular target: T1, 3-beta-hydroxysteroid-Delta(8),Delta(7)-isomerase (Cavia porcellus, UniProt Q60490); assay: Displacement of [3H](-)-(S)-emopamil from EBP in guinea pig liver membrane; format: cell membranes; method in brief: as §1
T1 sequence (Q60490 whole entry): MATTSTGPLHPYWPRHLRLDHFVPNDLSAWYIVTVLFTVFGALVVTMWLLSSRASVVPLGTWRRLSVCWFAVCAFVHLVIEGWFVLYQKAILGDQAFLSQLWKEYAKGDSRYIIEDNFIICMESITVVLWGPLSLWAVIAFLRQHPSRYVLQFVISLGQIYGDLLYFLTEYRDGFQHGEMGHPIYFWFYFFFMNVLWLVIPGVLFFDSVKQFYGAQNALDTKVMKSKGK

[5] = Selectivity ratio of Ki for sigma 2 receptor in rat liver membrane to Ki for EBP in guinea pig liver membrane; format: cell membranes
[6] = molecular target: Sigma non-opioid intracellular receptor 1 (Cavia porcellus, UniProt Q60492); assay: Displacement of [3H](+)-pentazocine from sigma 1 receptor in guinea pig brain membrane without cerebellum; format: cell membranes; method in brief: as §1
Sequence of Sigma non-opioid intracellular receptor 1 (Q60492 whole entry): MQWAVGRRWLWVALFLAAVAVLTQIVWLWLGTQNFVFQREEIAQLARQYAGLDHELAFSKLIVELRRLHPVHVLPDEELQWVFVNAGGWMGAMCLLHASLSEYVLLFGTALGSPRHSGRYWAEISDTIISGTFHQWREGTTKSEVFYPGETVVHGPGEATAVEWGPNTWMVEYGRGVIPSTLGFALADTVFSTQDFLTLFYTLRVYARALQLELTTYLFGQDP

Cavia porcellus = organism: Cavia porcellus; assay: Selectivity ratio of Ki for sigma 1 receptor in guinea pig brain membrane without cerebellum to Ki for EBP in guinea pig liver membrane; format: cell membranes
D(2) dopamine receptor = D(2) dopamine receptor (Rattus norvegicus, UniProt P61169); assay: Displacement of [3H]spiroperidol from dopamine D2 receptor in rat striatal membrane; format: cell membranes, Striatum
Sequence of D(2) dopamine receptor (P61169 whole entry): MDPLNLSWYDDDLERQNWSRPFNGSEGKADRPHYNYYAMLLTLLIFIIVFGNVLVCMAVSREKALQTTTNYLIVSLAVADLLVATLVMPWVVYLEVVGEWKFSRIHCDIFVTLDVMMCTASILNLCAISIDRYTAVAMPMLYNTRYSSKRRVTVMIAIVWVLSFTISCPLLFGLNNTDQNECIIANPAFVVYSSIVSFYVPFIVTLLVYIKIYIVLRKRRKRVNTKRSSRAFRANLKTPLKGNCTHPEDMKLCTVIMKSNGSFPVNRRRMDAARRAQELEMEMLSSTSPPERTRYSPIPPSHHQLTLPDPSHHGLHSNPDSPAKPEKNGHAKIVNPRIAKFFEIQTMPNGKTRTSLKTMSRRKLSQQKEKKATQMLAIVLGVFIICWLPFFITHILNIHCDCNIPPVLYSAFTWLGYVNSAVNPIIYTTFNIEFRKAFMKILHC

[7] = molecular target: T2, 5-hydroxytryptamine receptor 1A (Rattus norvegicus, UniProt P19327); assay: Displacement of [3H]8OH-DPAT from 5HT1A receptor in rat hippocampal membrane; format: cell membranes, Hippocampus
T2 sequence (P19327 whole entry): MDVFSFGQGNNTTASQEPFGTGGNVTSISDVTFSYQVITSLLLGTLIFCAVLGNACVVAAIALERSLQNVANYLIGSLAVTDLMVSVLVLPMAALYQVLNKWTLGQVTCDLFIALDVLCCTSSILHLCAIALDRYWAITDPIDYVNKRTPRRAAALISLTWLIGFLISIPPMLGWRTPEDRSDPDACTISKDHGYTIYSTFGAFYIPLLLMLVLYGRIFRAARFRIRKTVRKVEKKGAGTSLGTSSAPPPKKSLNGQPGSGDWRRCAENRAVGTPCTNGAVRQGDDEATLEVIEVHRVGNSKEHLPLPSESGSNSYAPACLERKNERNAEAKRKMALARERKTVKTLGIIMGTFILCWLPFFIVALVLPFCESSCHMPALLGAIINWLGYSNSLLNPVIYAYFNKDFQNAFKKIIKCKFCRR

[8] = molecular target: T3, Adrenergic receptor alpha-1 (Rattus norvegicus, UniProt P15823+P23944+P43140); assay: Displacement of [3H]prazosin from adrenergic alpha1 receptor in rat cortical membrane; format: cell membranes
T3 sequence (P15823 whole entry): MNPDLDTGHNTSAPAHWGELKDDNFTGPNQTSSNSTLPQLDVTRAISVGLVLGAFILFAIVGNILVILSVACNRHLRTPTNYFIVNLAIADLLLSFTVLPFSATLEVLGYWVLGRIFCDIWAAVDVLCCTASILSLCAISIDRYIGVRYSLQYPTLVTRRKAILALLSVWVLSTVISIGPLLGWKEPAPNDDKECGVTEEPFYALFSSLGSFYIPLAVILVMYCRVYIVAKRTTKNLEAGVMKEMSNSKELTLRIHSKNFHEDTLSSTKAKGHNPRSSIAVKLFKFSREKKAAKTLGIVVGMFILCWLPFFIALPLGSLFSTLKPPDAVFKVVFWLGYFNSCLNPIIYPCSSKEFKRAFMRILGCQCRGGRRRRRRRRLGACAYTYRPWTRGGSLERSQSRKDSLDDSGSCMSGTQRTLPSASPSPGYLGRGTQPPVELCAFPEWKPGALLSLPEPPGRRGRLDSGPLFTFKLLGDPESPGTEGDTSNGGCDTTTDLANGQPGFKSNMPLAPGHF
T3 sequence (P23944 whole entry): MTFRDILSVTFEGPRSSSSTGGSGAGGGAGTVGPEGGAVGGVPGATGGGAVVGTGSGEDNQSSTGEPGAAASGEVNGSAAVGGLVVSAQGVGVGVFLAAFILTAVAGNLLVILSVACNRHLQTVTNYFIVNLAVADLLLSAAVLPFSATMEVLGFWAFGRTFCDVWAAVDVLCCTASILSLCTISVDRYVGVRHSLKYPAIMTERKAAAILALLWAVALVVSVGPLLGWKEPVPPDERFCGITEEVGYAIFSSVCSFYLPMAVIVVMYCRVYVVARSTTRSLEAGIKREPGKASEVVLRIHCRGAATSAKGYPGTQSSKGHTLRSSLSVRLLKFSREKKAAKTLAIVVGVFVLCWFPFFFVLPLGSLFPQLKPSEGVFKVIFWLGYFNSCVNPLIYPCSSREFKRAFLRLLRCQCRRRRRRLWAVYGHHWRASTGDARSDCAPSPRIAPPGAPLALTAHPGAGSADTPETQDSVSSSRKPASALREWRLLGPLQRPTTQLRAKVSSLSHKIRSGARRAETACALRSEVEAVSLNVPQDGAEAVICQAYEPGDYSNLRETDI
T3 sequence (P43140 whole entry): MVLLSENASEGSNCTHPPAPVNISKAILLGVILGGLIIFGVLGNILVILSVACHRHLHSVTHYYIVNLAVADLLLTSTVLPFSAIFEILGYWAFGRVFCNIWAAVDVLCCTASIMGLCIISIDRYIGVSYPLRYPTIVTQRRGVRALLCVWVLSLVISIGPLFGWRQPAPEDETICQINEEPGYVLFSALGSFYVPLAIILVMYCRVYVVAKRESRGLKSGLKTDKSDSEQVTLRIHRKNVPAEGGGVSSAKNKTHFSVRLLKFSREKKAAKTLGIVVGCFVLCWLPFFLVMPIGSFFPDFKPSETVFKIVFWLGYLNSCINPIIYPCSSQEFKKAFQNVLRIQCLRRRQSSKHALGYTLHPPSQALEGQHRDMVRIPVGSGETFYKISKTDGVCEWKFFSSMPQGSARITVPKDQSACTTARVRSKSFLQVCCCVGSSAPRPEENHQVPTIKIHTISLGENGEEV

PC-3 [9] = assay: Cytotoxicity against human PC3 cells assessed as LDH release after 24 hrs; format: functional, cell-based; conditions: PC-3, 24 h; method in brief: as §2
PC-3 [10] = assay: Antiproliferative activity against human PC3 cells expressing EBP after 48 hrs by MTT assay; format: functional, cell-based
Method in brief: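 MTT read-out at 48 h in PC-3 cells grown in RPMI 1640 with 10% FBS, 2 mM glutamine, penicillin/streptomycin, 37 °C, 5% CO2. 10 000 cells/well seeded day 1, drugs added day 2 over 1–100 µM (150 or 300 µM for some references). Solvent controls included. MTT 0.5 mg/mL for 3 h, formazan dissolved in DMSO, absorbance at 570 and 630 nm.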

SMILES | inhibition at 100 µM (PC-3 [1]) [%] | Ki [2] [nM] | Activity (PC-3 [3]) [%] | Ki [4] [nM] | Ratio Ki [5] | Ki [6] [nM] | Ratio Ki (Cavia porcellus) | Ki (D(2) dopamine receptor) [nM] | Ki [7] [nM] | Ki [8] [nM] | EC50 (PC-3 [9]) [nM] | EC50 (PC-3 [10]) [nM]
Cc1ccccc1NC(=N)Nc1ccccc1C | 27 | 31.1 | <10 | 7660 |  |  |  |  |  |  |  | 
c1ccc(CCN2CCCCC2)cc1 | 30 | 194 | <10 | 595 | 0.3 | 309 | 0.5 |  |  |  |  | 
COc1ccc([C@H]2CC[C@@H](N3CCN(c4ccccn4)CC3)CC2)cc1 |  | 63.8 | <10 | 32.8 |  | 194 | 4 | 787 | 94 | 786 |  | 
COc1cccc2c1CCCC2CCCN1CCN(C2CCCCC2)CC1 (stereo not drawn) |  | 0.34 |  | 8.38 |  |  |  |  |  |  | 64200 | 37700
COc1ccccc1[C@H]1CC[C@@H](N2CCN(c3ccccn3)CC2)CC1 |  | 242 | <10 | 8.15 | 30 | 369 | 45 | 2120 | 480 | 712 |  | 19300
